Results taken from paper PMC7221417 (European journal of medicinal chemistry, 2020).
Values belong to the molecule of their own block, whether it stands above or below them.

Assays:
[1] = tested on: H295R cells (adrenocortical carcinoma); test: Sulforhodamine B; type: cell-based, human
[2] = tested on: MDA-MB-231 cells (ER- / triple negative breast cancer); test: Sulforhodamine B; type: cell-based, human; details: for Selectivity index (SI): IC50 (MCF12A) / IC50 (MDA-MB-231)
[3] = tested on: T47D cells (ER+ breast cancer); test: Sulforhodamine B; type: cell-based, human; details: for IC50: T47D
[4] = target: T1, aromatase (CYP19) in H295R cells (Homo sapiens, UniProt P11511); test: Tritiated water-release assay of aromatase activity in H295R cells; type: cell-based
T1 sequence (P11511 1-503): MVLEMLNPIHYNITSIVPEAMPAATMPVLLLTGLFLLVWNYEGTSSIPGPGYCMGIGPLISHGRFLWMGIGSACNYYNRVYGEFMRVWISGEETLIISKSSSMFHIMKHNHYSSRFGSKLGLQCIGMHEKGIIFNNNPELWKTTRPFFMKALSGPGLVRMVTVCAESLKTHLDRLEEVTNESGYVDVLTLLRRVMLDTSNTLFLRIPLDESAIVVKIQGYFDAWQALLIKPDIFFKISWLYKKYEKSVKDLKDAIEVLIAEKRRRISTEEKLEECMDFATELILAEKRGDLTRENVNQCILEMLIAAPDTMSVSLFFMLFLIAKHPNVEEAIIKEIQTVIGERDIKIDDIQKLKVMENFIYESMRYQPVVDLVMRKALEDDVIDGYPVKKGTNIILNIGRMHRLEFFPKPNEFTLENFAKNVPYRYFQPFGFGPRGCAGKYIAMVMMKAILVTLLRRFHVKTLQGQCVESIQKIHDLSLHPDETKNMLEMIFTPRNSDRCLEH
How it was run: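 H295R cells were seeded at 100,000/well in DMEM/F-12 with Nu Serum and ITS for 24 h, then washed with PBS. They were incubated 1.5 h at 37 °C, 5% CO2, in phenol red-free DMEM/F-12 with 54nM 1β-3H-androstenedione plus test compound at 0.1, 1, 10, 100 nM. Released tritiated water was counted by liquid scintillation. Controls were cell-free blanks and 0.1% DMSO. Data are mean ± SD.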

[5] = tested on: MCF12A cells (non-cancerous breast); test: Sulforhodamine B; type: cell-based, human
[6] = tested on: MCF7 cells (ER+ breast cancer); test: Sulforhodamine B; type: cell-based, human; details: for Selectivity index (SI): IC50 (MCF12A) / IC50 (MCF7)
[7] = tested on: zebrafish (Danio rerio) embryos; details: concentrations far less than its IC50 value in human cancer cells; cited from earlier work
[8] = tested on: zebrafish (Danio rerio) embryos; test: Zebrafish embryo toxicity assay; type: in vivo; details: 0.1, 0.5, 1 μM; 24-96 hpf; vs untreated control
How it was run: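 Wild-type Danio rerio embryos were raised at 28.5 °C. From the 2- or 4-cell stage they were exposed in 5 mL fish medium to test compound at 0.1, 0.5, 1 μM (0.5% DMSO final). Medium was refreshed at 48 h. Mortality, gross morphology and hatching were scored by stereomicroscope every 24 h to 96 hpf, against an untreated control. Triplicates, 60 embryos per treatment from three crosses; mean ± SD.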

[9] = Stability in cell culture medium/DMSO; type: physicochemical; details: 10 μM, full DMEM/F12 medium (max 0.1% DMSO), 37 °C, 1.5 h, HPLC
How it was run: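 Test compound at 10 μM in DMEM/F12 (0.1% DMSO, from DMSO stock) was held 1.5 h at 37 °C. Released ligand was extracted into diethyl ether, then cleaned on silica with acetone. The residue was redissolved in acetone with 100 μM hydrocortisone as external standard. It was run on C18 UHPLC with a 13 min water/acetonitrile gradient at 2 mL/min, with UV detection, and quantified against standard curves. Three replicates.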

[10] = Qualitative solubility in water and organic solvents; type: physicochemical
[11] = Stability in DMSO; type: physicochemical; details: for free anastrozole observed in DMSO (1H NMR): 2 mM, 15 min
[12] = Solubility in culture medium/DMSO and water/DMSO by UV-Vis; type: physicochemical
How it was run: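 Test compound in phenol red-free DMEM-F12 (0.1% DMSO) at 0.01, 0.1, 1, 5, 10, 20 μM, and in water (max 0.5% DMSO) at 1, 5, 10, 15 μM. Each solution was passed through a 0.2 μm syringe filter, then absorbance at 350–370 nm was read on a plate reader. A linear concentration–absorbance relationship was taken to indicate solubility.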

[13] = H295R, 48 h exposure, SRB assay
[14] = MDA-MB-231, 48 h exposure, SRB assay
[15] = MCF12A (non-cancerous), 48 h exposure, SRB assay

IC50 ([1]; Homo sapiens, NCI-H295R, 48 h): > 100 µM
IC50 ([2]; Homo sapiens, MDA-MB-231, 48 h): > 100 µM
IC50 ([3]; Homo sapiens, 48 h): > 100 µM
inhibition at 0.01 µM ([4]; NCI-H295R, read-out: inhibition of aromatase activity): ~50%
IC50 ([6]; Homo sapiens, MCF7, 48 h): > 100 µM
Molecule: CC(C)(C#N)c1cc(Cn2cncn2)cc(C(C)(C)C#N)c1 [anastrozole, reference compound]
IC50 ([5]; Homo sapiens, MCF-12A, 48 h): > 100 µM

solubility in water (qualitative) [10]: soluble in water
Molecule: CC(C)(C#N)c1cc(Cn2cncn2)cc(C(C)(C)C#N)c1.CS(C)=O.[Cl-].[Cl-].[Cl-].[Cl-].[Na+].[Ru+3] [Complex 3, Na[trans-RuCl4ATZ(DMSO)]]

The next lines start with the molecule.

Molecule: N.N.[Cl][Pt][Cl] [cisplatin]
IC50 [1, 13]: 86.5 µM
Selectivity index (SI) [2]: 1.32
IC50 [2, 14]: 32.4 µM
IC50 ([3]; 48 h exposure, SRB assay): > 150 µM
hatching rate of zebrafish embryos [7]: significant inhibition of hatching rate
IC50 [5, 15]: 42.7 µM
Selectivity index (SI) [6]: 2.12
IC50 ([6]; MCF7, 48 h exposure, SRB assay): 20.1 µM

Molecule: RuCp(PPh3)2(ATZ)BF4 [Complex 2]
IC50 [1, 13]: 0.63 µM
Selectivity index (SI) ([1]; IC50 (MCF12A) / IC50 (H295R)): 0.92
Selectivity index (SI) [2]: 1.49
IC50 [2, 14]: 0.39 µM
hatching delay of zebrafish embryos [8]: no apparent
mortality of zebrafish embryos [8]: no apparent
phenotype changes of zebrafish embryos [8]: no apparent
released anastrozole in culture medium [9]: 4%
solubility in organic solvents (qualitative) [10]: soluble in acetone, alcohols and dimethyl sulfoxide (DMSO)
solubility in water (qualitative) [10]: poorly soluble in water
Selectivity index (SI) ([3]; IC50 (MCF12A) / IC50 (T47D)): 1.81
IC50 ([3]; 48 h exposure, SRB assay): 0.32 µM
free anastrozole observed in DMSO (1H NMR) [11]: 2%
change of UV-Vis absorption spectrum in DMSO ([11]; over 1 h): No apparent change
aromatase inhibitory activity at higher concentrations ([4]; above 10 nM (tested up to 100 nM), 1.5 h, H295R cells): slight aromatase inhibitory activity
inhibition of aromatase activity ([4]; up to 10 nM, 1.5 h, H295R cells): No significant inhibition
IC50 [5, 15]: 0.58 µM
Selectivity index (SI) [6]: 1.16
IC50 ([6]; MCF7, 48 h exposure, SRB assay): 0.5 µM
solubility in culture medium ([12]; full DMEM/F12 medium (0.1% DMSO)): ≥ 20 µM
solubility in water ([12]; water (max 0.5% DMSO)): ≥ 15 µM

Molecule: C1=CCCC=CCC1.CC(C)(C#N)c1cc(Cn2cncn2)cc(C(C)(C)C#N)c1.CC(C)(C#N)c1cc(Cn2cncn2)cc(C(C)(C)C#N)c1.[Cl-].[Cl-].[Ru+2] [Complex 1, RuCOD(ATZ)2Cl2]
free anastrozole observed in DMSO (1H NMR) [11]: 25%
